Experimental findings from ChEMBL document CHEMBL1212856, “Anti-Plasmodium activity of imidazolium and triazolium salts” (Bioorg Med Chem, 2010) are described below.

One assay has as its system CHO. Briefly: Cytotoxicity against CHO cells after 48 hrs by MTT assay. Type of assay: cell-based. The following applies: Cricetulus griseus. Summed up:
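CHO cells in RPMI-1640 with 10% fetal calf serum, 25 mM HEPES and gentamicin, grown to 50% confluency before dosing. Dilution series made from a 10 mg/mL DMSO stock, with DMSO-alone controls. After 48 h the medium was replaced with […] for 30 min.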

Another assay deals with Plasmodium falciparum. Briefly: Antiplasmodial activity against Plasmodium falciparum 3D7 after 72 by LDH assay. Type of assay: functional, organism-based. The method, boiled down: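 Non-synchronous chloroquine-sensitive P. falciparum culture at 2% hematocrit and 2% parasitemia, in RPMI-10Pf with twofold serial compound dilutions from a 10 mg/mL DMSO stock. Incubated 72 h at 37 °C under 95% N₂, 3% CO₂, 2% O₂. Resuspended samples went into parasite-specific LDH mix, read at 595 nm after 1 h. IC50 by non-linear regression; mean ± standard error of four independent determinations.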

As a reminder, the IC50 is the midpoint of a concentration-inhibition curve. A high value points to weaker potency in that assay. Consider `O=C(Cn1c[n+](Cc2ccccc2)cn1)c1ccccc1`, for which the half-maximal inhibitory concentration (IC50) in the assay with CHO came to 261 µM; in the assay with Plasmodium falciparum, 73 µM.

Consider `O=C(Cn1cncn1)c1ccccc1`, for which the half-maximal inhibitory concentration (IC50) in the assay with CHO came to 334 µM; in the assay with Plasmodium falciparum it was 894 µM.

On to `Fc1c(F)c(F)c(-n2c[n+]3c(n2)CCC3)c(F)c1F`, for which the IC50 in the assay with CHO came to 303 µM; in the assay on Plasmodium falciparum, 89 µM.

For `CSc1nn(-c2ccccc2)c(C)[n+]1-c1ccccc1`, the IC50 in the assay with CHO stood at 307 µM; with Plasmodium falciparum, 3.1 µM.

With `Clc1ccccc1Cn1cc[n+](Cc2ccccc2Cl)c1`, the half-maximal inhibitory concentration (IC50) in the assay with Plasmodium falciparum is 2 µM.

Regarding `c1ccc2cc(Cn3cc[n+](Cc4ccc5ccccc5c4)c3)ccc2c1`, the values for the IC50 in the assay with CHO and with Plasmodium falciparum were 27 µM and 0.9 µM, respectively.

As for `c1c[nH]cn1` [IMIDAZOLE], the results for the IC50 in the assay on CHO and in the assay on Plasmodium falciparum were 3680 µM and 368 µM, respectively.

Compound `O=[N+]([O-])c1ccc(Cn2cc[n+](Cc3ccc([N+](=O)[O-])cc3)c2)cc1` displayed an IC50 in the assay with Plasmodium falciparum of 9 µM.

With `Brc1ccc(Cn2cc[n+](Cc3ccc4ccccc4c3)c2)cc1`, the IC50 in the assay with CHO came out at 27 µM; in the assay on Plasmodium falciparum, 0.73 µM.

With `c1ccc(Cn2c[n+](Cc3ccccc3)cn2)cc1`, the half-inhibitory concentration (IC50) was 74 µM in the assay on CHO and 100 µM in the assay with Plasmodium falciparum.

As for `C[n+]1c(-c2ccccc2)nn(Cc2ccccc2)c1-c1ccccc1`, the IC50 stood at 87 µM with CHO and 7.8 µM in the assay on Plasmodium falciparum.

Consider `C[n+]1c(-c2ccccc2)nn(CC(=O)CCc2ccccc2)c1-c1ccccc1`, for which the IC50 is 143 µM in the assay with CHO and 0.1 µM in the assay on Plasmodium falciparum.

As to `Brc1cccc(Cn2cc[n+](Cc3cccc(Br)c3)c2)c1`, half-maximal inhibition in the assay with Plasmodium falciparum (IC50) required 1.05 µM.

With `Fc1ccc(Cn2cc[n+](Cc3ccc(F)cc3)c2)cc1`, the values for the IC50 with CHO and with Plasmodium falciparum were 56 µM and 17 µM, respectively.

Regarding `c1nc[nH]n1` [1,2,4-TRIAZOLE], the IC50 is 1270 µM with CHO and 2900 µM with Plasmodium falciparum.

On to `Ic1ccc(Cn2cc[n+](Cc3ccc(I)cc3)c2)cc1`, for which the IC50 in the assay on CHO came to 33 µM; in the assay with Plasmodium falciparum it was 0.35 µM.

Regarding `O=C(Cn1cc[n+](CC(=O)c2ccc(Cc3ccccc3)cc2)c1)c1ccc(Cc2ccccc2)cc1`, the concentration for half-maximal inhibition (IC50) with CHO turned out to be 4.3 µM; in the assay with Plasmodium falciparum, 0.5 µM.

`c1ccc(Cn2cc[n+](Cc3ccc4ccccc4c3)c2)cc1` registered an IC50 with Plasmodium falciparum of 0.9 µM.

For `Brc1ccc(Cn2cc[n+](Cc3ccc(Br)cc3)c2)cc1`, the figures for the IC50 in the assay on CHO and in the assay with Plasmodium falciparum were 172 µM and 0.7 µM, respectively.

`c1ccc(Cn2cc[n+](Cc3ccccc3)c2)cc1` yielded an IC50 in the assay with Plasmodium falciparum of 16 µM.

For the compound `Brc1ccccc1Cn1cc[n+](Cc2ccccc2Br)c1`, the IC50 with Plasmodium falciparum stood at 1.4 µM.

For `O=C(Cn1cc[n+](CC(=O)c2ccc(Cl)cc2)c1)c1ccc(Cl)cc1`, the half-inhibitory concentration (IC50) stood at 53 µM in the assay on CHO and 2.6 µM with Plasmodium falciparum.

In the case of `C[n+]1cn(CC(=O)CCc2ccccc2)nc1-c1ccccc1`, the IC50 in the assay with CHO is 237 µM; in the assay with Plasmodium falciparum it was 3.4 µM.

Regarding `Clc1ccc(Cn2cc[n+](Cc3ccc(Cl)cc3)c2)cc1`, in the assay with Plasmodium falciparum, it took 9 µM to reach half-maximal inhibition (IC50).

In the assay on Plasmodium falciparum, `Brc1ccc(C[n+]2ccn(Cc3ccccc3)c2)cc1` yielded an IC50 of 2.9 µM.

As to `Clc1cccc(Cn2cc[n+](Cc3cccc(Cl)c3)c2)c1`, the IC50 in the assay with Plasmodium falciparum stood at 3.3 µM.

As for `COc1ccc(Cn2cc[n+](Cc3ccc(OC)cc3)c2)cc1`, the IC50 was 30.6 µM in the assay with CHO and 5 µM with Plasmodium falciparum.

For the compound `C[n+]1c(-c2ccccc2)nn(Cc2ccc(Br)cc2)c1-c1ccccc1`, the IC50 was 33 µM in the assay with CHO and 1.68 µM in the assay with Plasmodium falciparum.

Take `CSc1nn(-c2ccccc2)c[n+]1-c1ccccc1`: the IC50 with CHO came out at 224 µM; in the assay with Plasmodium falciparum it was 69 µM.

In the case of `O=C(Cn1c[n+](CC(=O)c2ccc(Br)cc2)cn1)c1ccc(Br)cc1`, the values for the IC50 in the assay with CHO and in the assay on Plasmodium falciparum were 20.9 µM and 10.9 µM, respectively.
